The results in this text go back to ChEMBL document CHEMBL1121956, “Potential antitumor agents. 37. Organophosphorus derivatives of 9-anilinoacridine” (1982).

For one experiment, the system named is L1210. In words: Concentration for inhibiting the growth of L1210 cells by 50% over 3 days was determined. Type of experiment: functional. The settings on record: Mus musculus, L1210, 72 h; read-out: ID50 (the source's name).
For experiment [1], the system named is P388. As to the kind of experiment: Concentration for inhibiting the growth of P-388 cells by 50% over 3 days was determined. Type of experiment: functional. The settings on record: Mus musculus, P388, 72 h; read-out: ID50 (the source's name). The gist of the method: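 Cytotoxicity was measured against cultured murine leukemia cells, P-388 and L1210, over 3 days of continuous drug exposure. Culture and drug-addition conditions follow an earlier report. The value is the drug concentration that inhibits growth by 50% over the 3 days.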

For experiment [2], the system named is P388. As to the kind of experiment: Percentage increase in life span was measured for P-388 cells […] after intraperitoneal administration of a dose of 250 mg/kg. Type of experiment: functional. The settings on record: Mus musculus, P388, ip. The gist of the method:
(§1)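 Mice received 10⁶ P-388 leukemia cells ip. Drug in 0.1 mL of 30% aqueous ethanol was injected ip on days 1, 5 and 9. Doses ran from a toxic level downward at 0.67-fold intervals, with 6 mice per group and 20–30 controls. The percentage increase in mean survival time over controls was taken at the optimal dose. ILS below 20% was treated as nonsignificant.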

The subject of another experiment is Nucleic Acid. As to the kind of experiment: […] association constant for DNA binding to poly (dA.dT). Type of experiment: nucleic-acid assay. The method in brief: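 Association constant for binding to the synthetic polynucleotide poly(dA-dT). Measured by a method described in earlier work.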
The subject of experiment [3] is P388. As to the kind of experiment: Percentage increase in life span was measured for P-388 cells […] after intraperitoneal administration of a dose of 33 mg/kg. As to conditions: Mus musculus, P388, ip. In kind it is functional. The method in brief: as §1
Experiment [4] has as its system P388. In words: Percentage increase in life span was measured for P-388 cells […] after intraperitoneal administration of a dose of 50 mg/kg. Type of experiment: functional. As to conditions: Mus musculus, P388, ip. The gist of the method:
as §1

The subject of experiment [5] is P388. As to the kind of experiment: Percentage increase in life span was measured for P-388 cells […] after intraperitoneal administration of a dose of 190 mg/kg. In kind it is functional. As to conditions: Mus musculus, P388, ip. The method in brief: as §1
In experiment [6] the test system is P388. As to the kind of experiment: Percentage increase in life span was measured for P-388 cells […] after intraperitoneal administration of a dose of 30 mg/kg. As to conditions: Mus musculus, P388, ip. In kind it is functional. The method in brief:
as §1

For experiment [7], the system named is P388. In words: Percentage increase in life span was measured for P-388 cells […] after intraperitoneal administration of a dose of 150 mg/kg. Type of experiment: functional. The settings on record: Mus musculus, P388, ip. The gist of the method:
as §1

The test system of experiment [8] is P388. In words: Percentage increase in life span was measured for P-388 cells […] after intraperitoneal administration of a dose of 8.9 mg/kg. In kind it is functional. As to conditions: Mus musculus, P388, ip. The gist of the method:
as §1

In experiment [9] the test system is P388. In words: Percentage increase in life span was measured for P-388 cells […] after intraperitoneal administration of a dose of 330 mg/kg. Type of experiment: functional. The settings on record: Mus musculus, P388, ip. The gist of the method:
as §1

Experiment [10] deals with P388. As to the kind of experiment: Percentage increase in life span was measured for P-388 cells […] after intraperitoneal administration of a dose of 110 mg/kg. In kind it is functional. As to conditions: Mus musculus, P388, ip. The method in brief: as §1
Experiment [11] relates to P388. As to the kind of experiment: Percentage increase in life span was measured for P-388 cells […] after intraperitoneal administration of a dose of 65 mg/kg. As to conditions: Mus musculus, P388, ip. Type of experiment: functional. The method in brief: as §1
For experiment [12], the system named is P388. As to the kind of experiment: animal or person. As to conditions: Mus musculus, P388, ip.
Experiment [13] relates to P388. In words: Percentage increase in life span was measured for P-388 cells […] after intraperitoneal administration of a dose of 125 mg/kg. In kind it is functional. The settings on record: Mus musculus, P388, ip. The gist of the method:
as §1

The test system of experiment [14] is P388. In words: Percentage increase in life span was measured for P-388 cells […] after intraperitoneal administration of a dose of 66 mg/kg. In kind it is functional. As to conditions: Mus musculus, P388, ip. The method in brief:
as §1

What is called ILS is how much longer treated animals lived than controls.

As to `COP(=O)(Nc1cccc(Nc2c3ccccc3nc3ccccc23)c1)OC`, the IC50 in the experiment with L1210 turned out to be 1800 nM; in the experiment with P388 [1], 1400 nM. For the same compound, in the experiment on P388 [2], the ILS at 250 mg/kg was found to be 34%. This compound came in with a Log K with Nucleic Acid of 5.66.
On to `COP(=O)(Nc1ccc(Nc2c3ccccc3nc3ccccc23)cc1)OC`, for which the IC50 with L1210 came to 15 nM; with P388 [1], 10 nM. This compound yielded an increase in lifespan (ILS) at 33 mg/kg in the experiment on P388 [3] of 74%. The Log K with Nucleic Acid turned out to be 6.26.
As to `O=P1(Nc2ccc(Nc3c4ccccc4nc4ccccc34)cc2)NCCCO1` (stereo unspecified), the IC50 amounted to 800 nM in the experiment on L1210 and 450 nM in the experiment on P388 [1]. Also, the ILS at 50 mg/kg with P388 [4] stood at 9%. Further, in the experiment with Nucleic Acid, the Log K was found to be 6.58.
Consider `COP(=O)(NC(=O)c1ccc(Nc2c3ccccc3nc3ccccc23)cc1)OC`, for which the figures for the IC50 in the experiment with L1210 and in the experiment on P388 [1] were more than 35 nM and 4800 nM, respectively. Also, the ILS at 190 mg/kg in the experiment with P388 [5] was 12%. The same compound displayed a Log K in the experiment on Nucleic Acid of 5.56.
Regarding `COC(=O)Nc1ccc(Nc2c3ccccc3nc3ccccc23)cc1`, the IC50 with L1210 worked out at 60 nM; in the experiment on P388 [1], 26 nM. In the experiment with P388 [6], this compound displayed an ILS at 30 mg/kg of 98%.
For `CNC(=O)Nc1ccc(Nc2c3ccccc3nc3ccccc23)cc1`, the values for the IC50 with L1210 and in the experiment with P388 [1] were 100 nM and 86 nM, respectively. The ILS at 30 mg/kg in the experiment with P388 [6] worked out at 53%.
Consider `O=P1(Nc2ccc(Nc3c4ccccc4nc4ccccc34)cc2)OCCCO1`, for which the IC50 in the experiment on L1210 was found to be 110 nM; with P388 [1], 50 nM. Moreover, the increase in life span (ILS) at 30 mg/kg in the experiment with P388 [6] is 47%. In addition, the Log K with Nucleic Acid worked out at 6.78.
Regarding `CN(C)P(=O)(Nc1ccc(Nc2c3ccccc3nc3ccccc23)cc1)N(C)C`, the IC50 came out at 1500 nM in the experiment on L1210 and 1300 nM with P388 [1]. Moreover, the ILS at 50 mg/kg in the experiment with P388 [4] stood at 29%. Moreover, the Log K with Nucleic Acid stood at 6.08.
For the compound `CNP(=O)(NC)Nc1ccc(Nc2c3ccccc3nc3ccccc23)cc1`, the results for the IC50 with L1210 and with P388 [1] were 2500 nM and 2000 nM, respectively. Further, in the experiment on P388 [4], the ILS at 50 mg/kg came out at 11%. Besides, the Log K in the experiment with Nucleic Acid amounted to 6.84.
Regarding `CS(=O)(=O)Nc1ccc(Nc2c3ccccc3nc3ccccc23)cc1`, the IC50 worked out at 35 nM in the experiment on L1210 and 40 nM in the experiment on P388 [1]. Moreover, in the experiment with P388 [7], the ILS at 150 mg/kg stood at 93%.
Consider `COc1cc(NP(=O)(OC)OC)ccc1Nc1c2ccccc2nc2ccccc12`, for which the IC50 in the experiment with L1210 came to 70 nM; in the experiment on P388 [1] it was 36 nM. The same compound returned an ILS at 8.9 mg/kg in the experiment on P388 [8] of 67%. In the experiment on Nucleic Acid, this compound came in with a Log K of 5.64.
For `NP(=O)(O)Nc1ccc(Nc2c3ccccc3nc3ccccc23)cc1`, the values for the IC50 in the experiment with L1210 and with P388 [1] were 1800 nM and 2800 nM, respectively. This compound registered a Log K with Nucleic Acid of 4.83.
With `COP(=O)(O)Nc1ccc(Nc2c3ccccc3nc3ccccc23)cc1`, the IC50 was found to be 2000 nM in the experiment with L1210 and 4000 nM in the experiment on P388 [1]. This compound also came in with a Log K in the experiment with Nucleic Acid of 5.37.
In the case of `CS(=O)(=O)Cc1ccc(Nc2c3ccccc3nc3ccccc23)cc1`, the IC50 stood at 250 nM with L1210 and 270 nM in the experiment with P388 [1]. This compound also showed an ILS at 330 mg/kg in the experiment with P388 [9] of 49%. The Log K with Nucleic Acid amounted to 5.76.
As to `CCOP(=O)(Nc1ccc(Nc2c3ccccc3nc3ccccc23)cc1)OCC`, the IC50 was 230 nM in the experiment with L1210 and 200 nM with P388 [1]. This compound also gave an ILS at 110 mg/kg in the experiment on P388 [10] of 28%. Moreover, the Log K with Nucleic Acid was determined as 6.47.
For `CP(C)(=O)Nc1ccc(Nc2c3ccccc3nc3ccccc23)cc1`, the IC50 stood at 1300 nM in the experiment on L1210 and 1000 nM with P388 [1]. Moreover, the ILS at 65 mg/kg in the experiment with P388 [11] is 18%. In the experiment on Nucleic Acid, this compound displayed a Log K of 6.81.
Turning to `COc1cc(NS(C)(=O)=O)ccc1Nc1c2ccccc2nc2ccccc12` [AMSACRINE], in the experiment with P388 [1], the IC50 came to 30 nM. This compound had a Log K in the experiment with Nucleic Acid of 5.57. In the experiment with P388 [12], the ILS at 13.3 mg/kg came out at 78%.
As for `COP(=O)(Cc1ccc(Nc2c3ccccc3nc3ccccc23)cc1)OC`, the IC50 in the experiment on L1210 is 670 nM; in the experiment with P388 [1] it was 1400 nM. In the experiment with P388 [13], this compound had an ILS at 125 mg/kg of 2%. The same compound returned a Log K with Nucleic Acid of 5.67.
Consider `CC(=O)Nc1ccc(Nc2c3ccccc3nc3ccccc23)cc1`, for which the values for the IC50 in the experiment with L1210 and in the experiment with P388 [1] were 100 nM and 54 nM, respectively. Moreover, the ILS at 30 mg/kg in the experiment with P388 [6] was 57%.
With `CS(=O)(=O)Nc1cccc(Nc2c3ccccc3nc3ccccc23)c1`, the IC50 in the experiment with L1210 was found to be 110 nM; in the experiment on P388 [1], 90 nM. In the experiment with P388 [14], this compound yielded an increase in life span (ILS) at 66 mg/kg of 53%.
As to `O=P1(Nc2ccc(Nc3c4ccccc4nc4ccccc34)cc2)OCCO1`, the IC50 with L1210 was 180 nM; with P388 [1], 110 nM. The same compound gave an ILS at 30 mg/kg in the experiment with P388 [6] of 54%. In addition, in the experiment on Nucleic Acid, the Log K worked out at 6.52.
